Series [1] has as its system Human immunodeficiency virus 1. Briefly: Antiviral activity against HIV1 NL4-3 expressing NanoLuc-sec infected in human MT4 cells assessed as reduction in viral replication measured after 3 days by bright Glo-luciferase reporter gene assay. The class given is functional, organism-based. The settings on record: Human immunodeficiency virus 1, NL4-3, MT4, 72 h. The gist of the method: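 MT-4 cells (1 × 10⁵ cells/mL) infected with 200 TCID50 HIV-1 NL4–3 Nanoluc-sec across a range of compound concentrations. Incubation ran 3 days at 37°C, 5% CO₂, over multiple replication rounds. Luminescence was read after Bright Glo addition. EC₅₀ is the concentration giving 50% lower luciferase RLU than virus-control wells.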
On the technique in general: Reporter assays use an easily measured gene product as a stand-in for the process of interest.

The test system of series [2] is MT4. Briefly: (§1) Cytotoxicity against human MT4 cells assessed as reduction in cell viability incubated for 3 days by XTT assay. The class given is cell-based. The settings on record: mt4, 72 h, time 3 day. A digest of the protocol:
(§2)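 Uninfected MT-4 cells were cultured with various compound concentrations at 37°C, 5% CO₂ for three days, in parallel with the antiviral assay. XTT was added, and absorbance at 450 nm was read four hours later. CC₅₀ is the concentration giving 50% loss of cell viability.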
On the technique in general: Tetrazolium assays rely on reduction of a dye to a coloured formazan, in cell work by metabolically active cells.

Series [3] can be described thus: Selectivity index, ratio of CC50 for cytotoxicity against human MT4 cells to EC50 for antiviral activity against HIV1 infected in human MT4 cells. The class given is toxicity, cell-based. The settings on record: read-out: Ratio CC50/EC50. A digest of the protocol: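 SI is CC₅₀/EC₅₀. For EC₅₀, MT-4 cells (1 × 10⁵ cells/mL) were infected with 200 TCID50 HIV-1 NL4-3 Nanoluc-sec with graded compound concentrations, held 3 days at 37°C, 5% CO₂, and read by luminescence; EC₅₀ is 50% luciferase reduction versus virus control. For CC₅₀, uninfected MT-4 cells were run in parallel for 3 days with an XTT read-out at 450 nm.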

Series [4] is described as follows: Binding affinity to HIV1 capsid protein hexamer assessed as dissociation constant by SPR analysis. More on the design: species or system Human immunodeficiency virus 1. The gist of the method:
(§3)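 SPR at 25 °C on amine-coupled GLH chips, with protein at 500 μg/ml in 10 mM sodium acetate pH 5.5. Running buffer was 20 mM sodium phosphate, 150 mM NaCl, 0.005% Tween 20, pH 7.4, plus 3% DMSO for compound dilutions. One-shot kinetics used 100 μL/min, 1 min association and 5 min dissociation. Responses were reference-subtracted, run three times, and KD taken from a one-site binding model.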
A general note: In SPR one partner is held on a chip, and binding of the other changes the refractive index at the surface.

The nature of series [5]: Binding affinity to HIV1 capsid protein monomer assessed as dissociation constant by SPR analysis. Also on record: species or system Human immunodeficiency virus 1. A digest of the protocol: as §3
The nature of series [6]: as §1. The format is cell-based. The settings on record: MT4 cells, time 3 day. A digest of the protocol: as §2

In the case of `COc1ccc(N(C)C(=O)[C@H](Cc2ccccc2)NC(=O)c2cccc(S(=O)(=O)N3CCSCC3)c2)cc1`, the EC50 in series [1] is 5.06 µM. The CC50 in series [2] was > 9.33 µM. Besides, the selectivity ratio in series [3] was > 1.84.

With `COc1ccc(N(C)C(=O)[C@H](Cc2ccccc2)NC(=O)c2cccc(NS(=O)(=O)c3ccc(OC(F)(F)F)cc3)c2)cc1`, in series [1], the EC50 is > 7.97 µM. Moreover, the CC50 in series [2] is > 7.97 µM.

Regarding `COc1ccc(N(C)C(=O)[C@H](Cc2ccccc2)NS(=O)(=O)CC(=O)Nc2ccc(C#N)cc2)cc1`, the EC50 in series [1] is 8.09 µM. In series [2], the CC50 was > 9.87 µM. Moreover, the selectivity ratio in series [3] was > 1.22.

On to `COc1ccc(N(C)C(=O)[C@H](Cc2ccccc2)NC(=O)c2cccc(S(=O)(=O)Nc3ccc(C(F)(F)F)cc3)c2)cc1`, for which the EC50 in series [1] is > 8.17 µM. In series [2], the CC50 was > 8.17 µM.

Consider `COc1ccc(N(C)C(=O)[C@H](Cc2ccccc2)NC(=O)c2cccc(S(=O)(=O)N3CCc4cc([N+](=O)[O-])ccc43)c2)cc1`, for which the EC50 in series [1] is > 8.13 µM. The CC50 in series [2] was > 8.13 µM.

`COc1ccc(N(C)C(=O)CS(=O)(=O)N[C@@H](Cc2ccccc2)C(=O)N(C)c2ccc(OC)cc2)cc1`: the EC50 in series [1] turned out to be 5.14 µM. Besides, in series [2], the CC50 is > 9.51 µM. Also, in series [3], the selectivity ratio is > 1.85. Also, the values for the Kd in series [4] and in series [5] were 4.82 µM and 15.8 µM, respectively.

For `COc1ccc(N(C)C(=O)[C@H](Cc2ccccc2)NC(=O)c2cccc(S(=O)(=O)Nc3cc(F)cc(F)c3)c2)cc1`, the EC50 in series [1] is > 8.63 µM. In addition, the CC50 in series [2] was > 8.63 µM.

On to `COc1ccc(N(C)C(=O)[C@H](Cc2ccccc2)NC(=O)c2cccc(NS(=O)(=O)c3cc(F)cc(F)c3)c2)cc1`, for which, in series [1], the EC50 was > 8.63 µM. Moreover, the CC50 in series [2] is > 8.63 µM.

For `COc1ccc(N(C)C(=O)c2cccc(S(=O)(=O)N[C@@H](Cc3ccccc3)C(=O)N(C)c3ccc(OC)cc3)c2)cc1`, the EC50 in series [1] is > 8.51 µM. Moreover, the CC50 in series [2] is > 8.51 µM.

`COc1ccc(N(C)C(=O)[C@H](Cc2ccccc2)NC(=O)c2cccc(S(=O)(=O)N(C)c3ccc(OC)cc3)c2)cc1`: the EC50 in series [1] worked out at 5.27 µM. For the same molecule, the CC50 in series [2] was > 8.51 µM. For the same molecule, in series [3], the selectivity ratio is > 1.61.

With `COc1ccc(N(C)C(=O)[C@H](Cc2ccccc2)NS(=O)(=O)c2cccc(C(=O)Nc3ccc4ncsc4c3)c2)cc1`, the EC50 in series [1] is > 8.32 µM. Further, in series [2], the half-maximal cytotoxic concentration (CC50) was > 8.32 µM.

As for `COc1ccc(N(C)C(=O)[C@H](Cc2ccccc2)NS(=O)(=O)CC(=O)N2CCc3cc(OC)ccc32)cc1`, in series [1], the EC50 was > 9.3 µM. Also, the CC50 in series [2] was > 9.3 µM.

In the case of `COc1ccc(N(C)C(=O)[C@H](Cc2ccccc2)NS(=O)(=O)CC(=O)N2CCc3cc([N+](=O)[O-])ccc32)cc1`, in series [1], the EC50 is > 9.09 µM. In addition, the CC50 at 72 h in series [6] was > 9.05 µM.

`COc1ccc(N(C)C(=O)[C@H](Cc2ccccc2)NC(=O)c2cccc(S(=O)(=O)N3CCc4cc(OC)ccc43)c2)cc1`: in series [1], the EC50 is > 8.34 µM. In series [2], the CC50 was > 8.34 µM.

For the molecule `COc1ccc(N(C)C(=O)[C@H](Cc2ccccc2)NS(=O)(=O)CC(=O)Nc2ccc3ncsc3c2)cc1`, the EC50 in series [1] was > 9.28 µM. Moreover, the CC50 in series [2] was > 9.28 µM.

With `COc1ccc(N(C)C(=O)[C@H](Cc2ccccc2)NC(=O)C(=O)N2CCc3cc(OC)ccc32)cc1`, the EC50 in series [1] is > 10.3 µM. Further, the CC50 in series [2] is > 10.3 µM.

In the case of `COc1ccc(N(C)C(=O)[C@H](Cc2ccccc2)NS(=O)(=O)c2cccc(C(=O)NC3CC3)c2)cc1`, the EC50 in series [1] is > 9.85 µM. In addition, in series [2], the CC50 was > 9.85 µM.

In the case of `COc1ccc(N(C)C(=O)[C@H](Cc2ccccc2)NS(=O)(=O)CC(=O)Nc2cc(F)cc(F)c2)cc1`, the EC50 in series [1] was > 9.66 µM. Further, in series [2], the CC50 was > 9.66 µM.

Turning to `COc1ccc(N(C)C(=O)[C@H](Cc2ccccc2)NC(=O)c2cccc(NS(=O)(=O)c3ccc(F)cc3)c2)cc1`, the EC50 in series [1] is > 8.91 µM. Further, the CC50 in series [2] was > 8.91 µM.

As for `COc1ccc(N(C)C(=O)[C@H](Cc2ccccc2)NC(=O)c2cccc(S(=O)(=O)N3CCc4cc(N)ccc43)c2)cc1`, the EC50 in series [1] was found to be 2.57 µM. The CC50 in series [2] was > 8.55 µM. Moreover, the selectivity ratio in series [3] is > 3.33. Further, the Kd amounted to 4.21 µM in series [4] and 11.6 µM in series [5].

Regarding `COc1ccc(N(C)C(=O)[C@H](Cc2ccccc2)NC(=O)C(=O)Nc2ccc([N+](=O)[O-])cc2)cc1`, the EC50 in series [1] was > 10.5 µM.

As for `COc1ccc(N(C)C(=O)[C@H](Cc2ccccc2)NC(=O)C(=O)Nc2cc(F)cc(F)c2)cc1`, the EC50 in series [1] is > 8.81 µM. Further, in series [2], the CC50 is > 8.81 µM.

For `COc1ccc(N(C)C(=O)[C@H](Cc2ccccc2)NS(=O)(=O)c2cccc(C(=O)N3CCc4ccncc43)c2)cc1`, in series [1], the EC50 is > 8.76 µM. The CC50 at 72 h in series [6] was > 8.76 µM.

As for `COc1ccc(N(C)C(=O)C(=O)N[C@@H](Cc2ccccc2)C(=O)N(C)c2ccc(OC)cc2)cc1`, the EC50 in series [1] is > 10.5 µM. In addition, the CC50 in series [2] is > 10.5 µM.

For the molecule `COc1ccc(N(C)C(=O)[C@H](Cc2ccccc2)NC(=O)c2cccc(S(=O)(=O)N(C)C)c2)cc1`, the EC50 in series [1] was determined as 8.68 µM. The CC50 in series [2] was > 10.1 µM. In addition, the selectivity ratio in series [3] was > 1.12.

Turning to `COc1ccc(N(C)C(=O)[C@H](Cc2ccccc2)NC(=O)C(=O)N2CCc3cc([N+](=O)[O-])ccc32)cc1`, the EC50 in series [1] was > 9.95 µM. Further, in series [2], the CC50 was > 9.95 µM.

For `COc1ccc(N(C)C(=O)[C@H](Cc2ccccc2)NC(=O)c2cccc(S(=O)(=O)N3CCCCC3)c2)cc1`, in series [1], the concentration giving a half-maximal response (EC50) is 4.85 µM. In series [6], the CC50 at 72 h was > 9.03 µM. Further, the selectivity ratio in series [3] was > 1.86.

Consider `COc1ccc(N(C)C(=O)[C@H](Cc2ccccc2)NC(=O)c2cccc(S(=O)(=O)N3CCc4ccccc43)c2)cc1`, for which, in series [1], the EC50 was > 8.78 µM. Moreover, the CC50 in series [2] is > 8.78 µM.

In the case of `COc1ccc(N(C)C(=O)[C@H](Cc2ccccc2)NC(=O)C(=O)Nc2ccc3ncsc3c2)cc1`, in series [1], the EC50 is > 10.2 µM. Further, the CC50 in series [2] was > 10.2 µM.

As to `COc1ccc(N(C)C(=O)[C@H](Cc2ccccc2)NC(=O)C(=O)Nc2ccc(C#N)cc2)cc1`, in series [1], the EC50 is > 11 µM. The CC50 in series [2] is > 11 µM.

With `COc1ccc(N(C)C(=O)[C@H](Cc2ccccc2)NS(=O)(=O)CC(=O)n2ncc3ccccc32)cc1`, the EC50 in series [1] was > 9.87 µM. In addition, the CC50 in series [2] was > 9.87 µM.

For the molecule `COc1ccc(N(C)C(=O)[C@H](Cc2ccccc2)NS(=O)(=O)c2cccc(C(=O)N3CCOCC3)c2)cc1`, in series [1], the EC50 was > 9.3 µM. Also, the CC50 in series [2] was > 9.3 µM.

Broadly, the EC50 is the concentration at which the effect is half-maximal. As a reminder, the CC50 is the concentration giving 50% cytotoxicity. In general, Kd refers to the concentration at which binding is half-saturated.

The record behind these values is ChEMBL document CHEMBL5053517, “Design, synthesis, and antiviral activity of phenylalanine derivatives as HIV-1 capsid inhibitors” (Bioorg Med Chem, 2021).
